Active and inactive are the calls of the source. The rule behind the calls is not given here.
Tests used:
Pancreatic islet = assay: Inhibition of GLP1(9-36)NH2-mediated glucose-stimulated insulin secretion in dispersed GLP-1(-/-) mouse pancreatic islets at 10 uM incubated for 2 hrs by ELISA; format: functional, cell-based
[1] = Clearance in C57Bl6 mouse at 3 mg/kg, iv administered as single dose measured up to 24 hrs ESI-LC/MS-MS analysis; format: ADME, organism-based; conditions: in vivo
Outline: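 Female C57Bl6 mice (n=24) given single 3 mg/kg i.v. in solution (75% water : 25% of 75% Glycoferol/25% Cremophor); plasma sampled at 0.083, 0.25, 0.5, 1, 2, 4, 6, 8, 24 h; heparinized plasma after acetonitrile protein precipitation analysed by ESI-LC/MS-MS (LOQ 5 ng/mL); noncompartmental parameters with linear trapezoidal calculation.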

[2] = Volume of distribution at steady state in Wistar rat at 3 mg/kg, iv administered as single dose measured up to 24 hrs ESI-LC/MS-MS analysis; conditions: in vivo
OATP1B1 = molecular target: T1, OATP1B1 (Homo sapiens, UniProt Q9Y6L6); assay: Substrate activity at human OATP1B1 expressed in HEK293 cells assessed as increase in compound uptake at 1 uM incubated up to 15 mins LC-MS/MS analysis relative to control relative to control; format: ADME, cell-based; conditions: HEK293 cells expressing human OATP1B1, read-out: FC
T1 sequence (Q9Y6L6 whole entry): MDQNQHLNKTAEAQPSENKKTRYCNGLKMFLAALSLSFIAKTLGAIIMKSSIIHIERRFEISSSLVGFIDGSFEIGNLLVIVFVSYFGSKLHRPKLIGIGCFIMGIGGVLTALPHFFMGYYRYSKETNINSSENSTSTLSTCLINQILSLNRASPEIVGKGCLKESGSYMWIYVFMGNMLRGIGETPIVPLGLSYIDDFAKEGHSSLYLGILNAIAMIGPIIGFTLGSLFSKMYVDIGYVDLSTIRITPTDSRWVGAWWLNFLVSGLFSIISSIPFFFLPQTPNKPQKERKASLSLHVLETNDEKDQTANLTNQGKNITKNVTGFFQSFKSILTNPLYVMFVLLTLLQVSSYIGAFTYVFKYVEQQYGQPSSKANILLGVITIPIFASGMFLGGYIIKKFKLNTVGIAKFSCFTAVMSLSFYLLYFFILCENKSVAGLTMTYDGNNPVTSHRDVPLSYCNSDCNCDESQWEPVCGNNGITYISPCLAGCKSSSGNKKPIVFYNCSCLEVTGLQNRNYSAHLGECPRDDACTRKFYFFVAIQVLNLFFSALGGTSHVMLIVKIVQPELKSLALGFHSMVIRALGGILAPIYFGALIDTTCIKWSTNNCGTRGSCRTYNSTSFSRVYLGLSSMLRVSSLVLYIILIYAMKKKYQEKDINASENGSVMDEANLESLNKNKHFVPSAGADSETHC
Outline: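 HEK-TR cells overexpressing hOATP1B1 or hOATP1B3, run in parallel with control HEK-TR cells, seeded at 1 x 10⁵ cells/well one day before. Time-dependent uptake of 1 μM compound in HBSS at 37 °C, quadruplicates. Uptake stopped with ice-cold buffer, cells washed, lysed and quantified by LC-MS/MS. Uptake ratio calculated against the control cells.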

[3] = Stability in mouse plasma by LC-MS/MS analysis; format: ADME, cell-free
[4] = Cmax in Wistar rat at 10 mg/kg, po administered as single dose treated 2 hrs after dosing with 40 mg/kg, po OATP/MRP2 inhibitor rifampicin and measured up to 24 hrs ESI-LC/MS-MS analysis; format: ADME, organism-based; set-up: dose 10 mg/kg, route oral; conditions: in vivo
Outline: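 Male Wistar rats (n=3 per route) pretreated orally with rifampicin 40 mg/kg (0.6% methylcellulose, 0.5% Tween 80 in water) 2 h before compound, given 3 mg/kg i.v. in Glycoferol/Cremophor-water solution or 10 mg/kg p.o. wet-milled suspension. Plasma sampled up to 24 h; ESI-LC/MS-MS after acetonitrile precipitation (LOQ 1 ng/mL); noncompartmental analysis.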

Mus musculus [5] = assay: Suppression of blood glucose concentration in GLP-1R (-/-) C57Bl/6J mouse model at 30 mg/kg, po dosed 1 hrs before test and treated with 60 mg/kg, po OATP/MRP2 inhibitor rifampicin 2.5 hrs prior to oral glucose-tolerance test; format: functional, organism-based
Outline: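 GLP-1R-/- male mice aged 10 weeks, n=6, fasted overnight. Rifampicin 60 mg/kg p.o. 2.5 h before the oGTT, compound p.o. 1 h before, with or without GLP1(9-36)NH2 i.p. 15 min before. Glucose 2 g/kg orally. Tail-vein blood glucose by glucometer at 0, 15, 30, 60 and 90 min.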

Mus musculus [6] = assay: Suppression of blood glucose concentration in ob/ob C57Bl/6J mouse model of T2DM at 30 mg/kg, po dosed 1 hrs before test and treated with 60 mg/kg, po OATP/MRP2 inhibitor rifampicin 2.5 hrs prior to oral glucose-tolerance test; format: functional, organism-based
Outline: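 Male ob/ob mice aged 10–11 weeks, n=7, randomised on blood glucose and fasted overnight. Rifampicin 60 mg/kg p.o. 2.5 h before the oGTT, compound 30 mg/kg p.o. 1 h before, GLP1(9-36)NH2 i.p. 15 min before, each given as indicated. Glucose 2 g/kg orally. Tail-vein glucose by glucometer at 0, 15, 30, 60 and 90 min.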

[7] = molecular target: Voltage-gated inwardly rectifying potassium channel KCNH2 (Homo sapiens, UniProt Q12809); assay: Inhibition of human ERG by patch clamp assay
Voltage-gated inwardly rectifying potassium channel KCNH2, sequence (Q12809 whole entry): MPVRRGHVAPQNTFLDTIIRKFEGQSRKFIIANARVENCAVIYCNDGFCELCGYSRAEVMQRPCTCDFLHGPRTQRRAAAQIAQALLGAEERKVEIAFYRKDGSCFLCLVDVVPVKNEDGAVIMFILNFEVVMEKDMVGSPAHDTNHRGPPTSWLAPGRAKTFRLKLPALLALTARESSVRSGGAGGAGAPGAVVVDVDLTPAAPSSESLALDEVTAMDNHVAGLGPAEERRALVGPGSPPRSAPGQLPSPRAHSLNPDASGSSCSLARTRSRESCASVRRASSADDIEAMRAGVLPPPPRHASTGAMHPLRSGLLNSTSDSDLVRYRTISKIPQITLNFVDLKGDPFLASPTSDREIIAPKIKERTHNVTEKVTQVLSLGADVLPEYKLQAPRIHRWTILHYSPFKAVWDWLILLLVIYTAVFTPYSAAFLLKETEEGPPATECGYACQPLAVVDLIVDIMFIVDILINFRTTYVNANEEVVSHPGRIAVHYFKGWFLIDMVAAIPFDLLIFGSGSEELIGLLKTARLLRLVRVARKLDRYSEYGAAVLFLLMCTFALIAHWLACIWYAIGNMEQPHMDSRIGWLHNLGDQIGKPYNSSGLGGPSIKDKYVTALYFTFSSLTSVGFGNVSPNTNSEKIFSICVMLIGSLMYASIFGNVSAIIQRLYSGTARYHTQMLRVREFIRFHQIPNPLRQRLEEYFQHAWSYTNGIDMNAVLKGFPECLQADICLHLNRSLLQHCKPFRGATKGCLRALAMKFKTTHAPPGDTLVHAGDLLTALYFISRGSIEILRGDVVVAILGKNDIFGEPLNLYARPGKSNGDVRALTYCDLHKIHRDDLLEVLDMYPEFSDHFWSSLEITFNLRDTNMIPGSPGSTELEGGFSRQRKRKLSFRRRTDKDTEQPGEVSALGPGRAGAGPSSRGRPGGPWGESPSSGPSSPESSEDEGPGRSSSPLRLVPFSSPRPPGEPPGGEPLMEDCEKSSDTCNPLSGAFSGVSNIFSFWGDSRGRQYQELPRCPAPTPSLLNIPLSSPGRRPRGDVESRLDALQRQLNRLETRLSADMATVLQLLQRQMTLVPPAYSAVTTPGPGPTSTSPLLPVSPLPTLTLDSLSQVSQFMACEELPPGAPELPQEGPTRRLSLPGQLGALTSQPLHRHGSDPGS

| Structure (SMILES) | inhibition (Pancreatic islet) | clearance [1] [mL/min/kg] | Vdss [2] [L/kg] | uptake ratio at 0.25 h, 1 µM (OATP1B1) | Stability [3] [%] | Cmax [4] [ng/mL] | Activity (Mus musculus [5]) | Activity (Mus musculus [6]) | IC50 [7] [µM] |
| --- | --- | --- | --- | --- | --- | --- | --- | --- | --- |
| CC(O)CCN1C[C@H]2c3c(c4ccccc4n3C(=O)OC(C)(C)C)C[C@@H](C1=O)N2C(=O)CC1CCC(F)(F)CC1 (some centres undefined) | Active | – | – | – | – | – | – | – | – |
| CC(C)(C)OC(=O)n1c2c(c3ccccc31)C[C@H]1C(=O)N3C[C@@H](CC(=O)O)C[C@H]3[C@@H]2N1C(=O)CC1CCC(F)(F)CC1 | – | 109 | 2.29 | 6 to 22 | 98 | 1130 | inactive | inactive | > 30 |

— ChEMBL document CHEMBL4354813, “Design, Synthesis, and Pharmacological Evaluation of Potent Positive Allosteric Modulators of the Glucagon-like Peptide-1 Receptor (GLP-1R)” (J Med Chem, 2020)
